Data as given in ChEMBL document CHEMBL1126667, “CCK-B agonist or antagonist activities of structurally hindered and peptidase-resistant Boc-CCK4 derivatives” (J Med Chem, 1993).
Non-standard residues stand in square brackets, D forms with d. Residues, ends and D or L forms follow the SMILES beside them. *: point of attachment. NMe1Nal = CN[C@@H](Cc1cccc2ccccc12)C(=O)O; NMeW = CN[C@@H](Cc1c[nH]c2ccccc12)C(=O)O; 1Nal = N[C@@H](Cc1cccc2ccccc12)C(=O)O; 2Nal = N[C@@H](Cc1ccc2ccccc2c1)C(=O)O; Chg = N[C@H](C(=O)O)C1CCCCC1; Phg = N[C@H](C(=O)O)c1ccccc1; Nle = CCCC[C@H](N)C(=O)O; OtBu = CC(C)(C)O*

These compounds were tested against T1, Cholecystokinin receptor type A (Cavia porcellus, UniProt Q63931) (assay: Affinity of compound on binding of [3H]pCCK-8 to the cholecystokinin type A receptor in guinea pig pancreatic membrane).
T1 sequence (Q63931 whole entry): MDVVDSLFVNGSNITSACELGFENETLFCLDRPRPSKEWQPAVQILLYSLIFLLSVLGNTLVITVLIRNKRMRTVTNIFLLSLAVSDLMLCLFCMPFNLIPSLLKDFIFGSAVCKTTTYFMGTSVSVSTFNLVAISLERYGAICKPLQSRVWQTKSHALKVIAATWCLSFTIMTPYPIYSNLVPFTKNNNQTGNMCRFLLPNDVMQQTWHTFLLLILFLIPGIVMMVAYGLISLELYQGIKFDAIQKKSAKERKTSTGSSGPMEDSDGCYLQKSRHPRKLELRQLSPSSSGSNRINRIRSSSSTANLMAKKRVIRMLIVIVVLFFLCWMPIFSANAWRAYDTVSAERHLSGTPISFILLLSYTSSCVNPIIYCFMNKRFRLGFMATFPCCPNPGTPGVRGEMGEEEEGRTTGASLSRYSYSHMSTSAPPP
Format: cell membranes
Summary of the method: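 Competition binding on guinea pig pancreatic membranes (0.2 mg protein/mL) using [3H]pCCK8 at 0.2 nM. Nonspecific binding defined with 1 μM CCK8. Reaction stopped by filtration over BSA-precoated GF/B filters and counted. KI derived by Cheng-Prusoff.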

Row | Ki | SMILES
1 | 3200 nM | CN(C(=O)[C@H](Cc1ccccc1)NC(=O)[C@H](CC(=O)O)NC(=O)[C@@H](N)Cc1ccccc1)[C@@H](Cc1c[nH]c2ccccc12)C(=O)OC(C)(C)C
2 | 8000 nM | CN(C(=O)[C@H](Cc1ccccc1)NC(=O)[C@H](CC(=O)O)NC(=O)[C@@H](N)Cc1ccccc1)[C@H](Cc1c[nH]c2ccccc12)C(=O)OC(C)(C)C
3 | 2100 nM | CN(C(=O)[C@@H](NC(=O)[C@H](CC(=O)O)NC(=O)[C@@H](N)Cc1cccc2ccccc12)C1CCCCC1)[C@@H](Cc1c[nH]c2ccccc12)C(=O)OC(C)(C)C (H-[1Nal]D[Chg][NMeW]-OtBu)

Each compound was assayed against T1, Cholecystokinin receptor type A (assay: Displacement of [3H]-pCCK-8 from cholecystokinin-A receptor in guinea pig pancreatic membrane).
Format: cell membranes
Summary of the method: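 Competition binding on guinea pig pancreatic membranes (0.2 mg protein/mL) using [3H]pCCK8 at 0.2 nM. Reaction stopped by filtration over BSA-precoated GF/B filters and counted. KI derived by Cheng-Prusoff.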

Row | Ki | SMILES
4 | 3500 nM | CN(C(=O)[C@H](Cc1ccccc1)NC(=O)[C@H](CC(=O)O)NC(=O)[C@@H](N)Cc1cccc2ccccc12)[C@@H](Cc1c[nH]c2ccccc12)C(=O)OC(C)(C)C (H-[1Nal]DF[NMeW]-OtBu)
5 | 4200 nM | CCCC[C@H](NC(=O)[C@H](CC(=O)O)NC(=O)[C@@H](N)Cc1ccc2ccccc2c1)C(=O)N(C)[C@@H](Cc1c[nH]c2ccccc12)C(=O)OC(C)(C)C (H-[2Nal]D[Nle][NMeW]-OtBu)
6 | > 5000 nM | CCCC[C@H](NC(=O)[C@H](CC(=O)O)NC(=O)[C@@H](N)Cc1ccccc1)C(=O)N(C)[C@@H](Cc1c[nH]c2ccccc12)C(=O)OC(C)(C)C (H-FD[Nle][NMeW]-OtBu)
7 | 1200 nM | CCCC[C@H](NC(=O)[C@H](CC(=O)O)NC(=O)[C@H](Cc1cccc2ccccc12)NC)C(=O)N(C)[C@@H](Cc1c[nH]c2ccccc12)C(=O)OC(C)(C)C (H-[NMe1Nal]D[Nle][NMeW]-OtBu)
8 | 5400 nM | CN(C)[C@@H](Cc1cccc2ccccc12)C(=O)N[C@@H](CC(=O)O)C(=O)N[C@H](C(=O)N[C@@H](Cc1c[nH]c2ccccc12)C(=O)OC(C)(C)C)C1CCCCC1
9 | 1000 nM | CN(C)[C@@H](Cc1cccc2ccccc12)C(=O)N[C@@H](CC(=O)O)C(=O)N[C@H](C(=O)N[C@@H](Cc1c[nH]c2ccccc12)C(=O)OC(C)(C)C)c1ccccc1
10 | 1100 nM | CCCC[C@H](NC(=O)[C@H](CC(=O)O)NC(=O)[C@@H](N)Cc1ccccc1)C(=O)N[C@H](Cc1c[nH]c2ccccc12)C(=O)OC(C)(C)C (stereo in doubt; 13)
11 | 2400 nM | CC(C)(C)OC(=O)[C@H](Cc1c[nH]c2ccccc12)NC(=O)[C@H](Cc1ccccc1)NC(=O)[C@H](CC(=O)O)NC(=O)[C@@H](N)Cc1cccc2ccccc12 (H-[1Nal]DFW-OtBu)
12 | 990 nM | CC(C)(C)OC(=O)[C@H](Cc1c[nH]c2ccccc12)NC(=O)[C@@H](NC(=O)[C@H](CC(=O)O)NC(=O)[C@@H](N)Cc1cccc2ccccc12)c1ccccc1 (H-[1Nal]D[Phg]W-OtBu)
13 | 830 nM | CN(C(=O)[C@@H](NC(=O)[C@H](CC(=O)O)NC(=O)[C@@H](N)Cc1cccc2ccccc12)c1ccccc1)[C@@H](Cc1c[nH]c2ccccc12)C(=O)OC(C)(C)C (H-[1Nal]D[Phg][NMeW]-OtBu)
14 | 1400 nM | CC(C)(C)OC(=O)[C@H](Cc1c[nH]c2ccccc12)NC(=O)[C@@H](NC(=O)[C@H](CC(=O)O)NC(=O)[C@@H](N)Cc1cccc2ccccc12)C1CCCCC1 (H-[1Nal]D[Chg]W-OtBu)
15 | 6300 nM | CCCC[C@H](NC(=O)[C@H](CC(=O)O)NC(=O)[C@@H](N)Cc1cccc2ccccc12)C(=O)N(C)[C@H](Cc1c[nH]c2ccccc12)C(=O)OC(C)(C)C
16 | 520 nM | CCCC[C@H](NC(=O)[C@H](CC(=O)O)NC(=O)[C@H](Cc1cccc2ccccc12)N(C)C)C(=O)N(C)[C@@H](Cc1c[nH]c2ccccc12)C(=O)OC(C)(C)C
17 | 1200 nM | CCCC[C@H](NC(=O)[C@H](CC(=O)O)NC(=O)[C@@H](N)Cc1cccc2ccccc12)C(=O)N(C)[C@@H](Cc1c[nH]c2ccccc12)C(=O)OC(C)(C)C

What follows are compounds tested against T2, Gastrin/cholecystokinin type B receptor (Rattus norvegicus, UniProt P30553) (assay: Affinity of compound on binding of [3H]pCCK-8 to the cholecystokinin type B receptor in rat brain membrane).
T2 sequence (P30553 whole entry): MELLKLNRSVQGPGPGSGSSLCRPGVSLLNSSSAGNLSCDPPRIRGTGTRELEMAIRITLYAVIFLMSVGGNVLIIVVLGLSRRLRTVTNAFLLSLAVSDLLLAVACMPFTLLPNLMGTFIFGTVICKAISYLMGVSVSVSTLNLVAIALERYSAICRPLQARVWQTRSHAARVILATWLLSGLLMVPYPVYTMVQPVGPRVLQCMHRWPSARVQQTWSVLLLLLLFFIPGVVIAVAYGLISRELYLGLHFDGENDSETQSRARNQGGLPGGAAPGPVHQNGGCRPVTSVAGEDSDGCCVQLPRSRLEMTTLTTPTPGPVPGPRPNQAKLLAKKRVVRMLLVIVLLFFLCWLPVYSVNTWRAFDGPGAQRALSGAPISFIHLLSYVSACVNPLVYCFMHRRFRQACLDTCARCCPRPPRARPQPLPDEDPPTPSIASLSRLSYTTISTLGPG
Format: cell membranes
Summary of the method: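 Brain membranes (0.6 mg protein/mL; rat or guinea pig) incubated with 0.2 nM [3H]pCCK8 in 50 mM Tris-HCl pH 7.4, 5 mM MgCl2, 0.2 mg/mL bacitracin, 60 min at 25 °C. Filtered on BSA-precoated GF/B filters and counted. KI by Cheng-Prusoff; mean ± SEM of three experiments, each in triplicate.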

Row | Ki | SMILES
18 | 51 nM | CN(C)[C@@H](Cc1cccc2ccccc12)C(=O)N[C@@H](CC(=O)O)C(=O)N[C@H](C(=O)N[C@@H](Cc1c[nH]c2ccccc12)C(=O)OC(C)(C)C)c1ccccc1
